Test system: HEp-2 cells, RSV plaque reduction, virus titer
Assay: RSV plaque-forming yield inhibition – cell-based, plaque reduction (AID 504830)
Conditions: at 25 µM; stronger effect = lower value
How it was run: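 Also added – RSV Long strain at MOI 0.1, 2 h infection · Assay system – RSV Long-infected HEp-2 cells · Times – 48 h compound exposure at 37 °C after infection · Detection – neutral red plaque assay on HEp-2 under Avicel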

| Compound | log virus titer change |
| --- | --- |
| Cc1ccc(NC(=O)[C@@H]2CCCN2S(=O)(=O)c2cccc3cccnc23)c(C)c1 | -1 |
| Cc1ccc(NC(=O)C2CCCN2S(=O)(=O)c2cccc3cccnc23)c(C)c1 (centres undefined) | -2.1 |
| Cc1ccc(C)c(NC(=O)[C@@H]2CCCN2S(=O)(=O)c2cccc3cccnc23)c1 | -2 |
| COc1ccc(C)c(NC(=O)[C@@H]2CCCN2S(=O)(=O)c2cccc3cccnc23)c1 | -1 |
